Assay results taken from ChEMBL document CHEMBL1138558, “Synthesis of some new 1,2,4-triazoles, their Mannich and Schiff bases and evaluation of their antimicrobial activities” (2009).
Calls of active or inactive are those of the source. The rule behind the calls is not given here.

Experiments:
Type in all cases: functional
Candida tropicalis = assay: Antimicrobial activity against Candida tropicalis ATCC 13803 at 10 mg/mL after 18 hrs by agar-well diffusion method; details: for zone of inhibition at 10000 µg/mL: ATCC 13803, 18 h, read-out: IZ
Method in brief: (§1)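 Candida cultures were suspended in Mueller Hinton broth at about 10⁶ cfu/mL, flood-inoculated onto Sabouraud dextrose agar and dried. Test solution was loaded into 5-mm wells bored in the agar. Plates were incubated 18 h at 35 °C, and activity was scored as the inhibition zone around each well.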

Pseudomonas aeruginosa = assay: Antimicrobial activity against Pseudomonas aeruginosa ATCC 27853 at 10 mg/mL after 18 hrs by agar-well diffusion method; details: for zone of inhibition at 10000 µg/mL: ATCC 27853, 18 h, read-out: IZ
Method in brief: (§2)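 Agar-well diffusion: each bacterium suspended in Mueller Hinton broth at about 10⁶ cfu/mL, flood-inoculated onto Mueller Hinton agar and dried. 5-mm wells were cut with a sterile cork-borer and filled with the test solution. Plates were incubated 18 h at 35 °C. The read-out was the diameter of the inhibition zone.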

Candida albicans = assay: Antimicrobial activity against Candida albicans ATCC 60193 at 10 mg/mL after 18 hrs by agar-well diffusion method; details: for zone of inhibition at 10000 µg/mL: ATCC 60193, 18 h, read-out: IZ; method in brief: as §1
Staphylococcus aureus = assay: Antimicrobial activity against Staphylococcus aureus ATCC 25923 at 10 mg/mL after 18 hrs by agar-well diffusion method; details: for zone of inhibition at 10000 µg/mL: ATCC 25923, 18 h, read-out: IZ; method in brief: as §2
Enterococcus faecalis = assay: Antimicrobial activity against Enterococcus faecalis ATCC 29212 at 10 mg/mL after 18 hrs by agar-well diffusion method; details: for zone of inhibition at 10000 µg/mL: ATCC 29212, 18 h, read-out: IZ; method in brief: as §2
Bacillus cereus = assay: Antimicrobial activity against Bacillus cereus 702 Roma at 10 mg/mL after 18 hrs by agar-well diffusion method; details: for zone of inhibition at 10000 µg/mL: read-out: IZ; method in brief: as §2
Escherichia coli = assay: Antimicrobial activity against Escherichia coli ATCC 25922 at 10 mg/mL after 18 hrs by agar-well diffusion method; details: for zone of inhibition at 10000 µg/mL: ATCC 25922, 18 h, read-out: IZ; method in brief: as §2
[1] = system: Yersinia pseudotuberculosis; assay: Antimicrobial activity against Yersinia pseudotuberculosis ATCC 911 at 10 mg/mL after 18 hrs by agar-well diffusion method; details: for zone of inhibition at 10000 µg/mL: ATCC 911, 18 h, read-out: IZ
Method in brief: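 Bacteria suspended in Mueller Hinton broth at about 10⁶ cfu/mL, flood-inoculated onto Mueller Hinton agar and dried. Test substance placed into 5-mm wells bored with a sterile cork-borer. Incubation 18 h at 35 °C, then the inhibition zone around each well measured.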

SMILES	inhibition zone (IZ) (Candida tropicalis)	zone of inhibition at 10000 µg/mL (Pseudomonas aeruginosa) [mm]	inhibition zone (IZ) (Candida albicans)	zone of inhibition at 10000 µg/mL (Staphylococcus aureus) [mm]	zone of inhibition at 10000 µg/mL (Enterococcus faecalis) [mm]	zone of inhibition at 10000 µg/mL (Bacillus cereus) [mm]	zone of inhibition at 10000 µg/mL (Escherichia coli) [mm]	zone of inhibition at 10000 µg/mL [1] [mm]	inhibition zone (IZ) (Pseudomonas aeruginosa)	inhibition zone (IZ) (Staphylococcus aureus)	inhibition zone (IZ) (Enterococcus faecalis)	inhibition zone (IZ) (Bacillus cereus)	inhibition zone (IZ) (Escherichia coli)	inhibition zone (IZ) [1]	zone of inhibition at 10000 µg/mL (Candida tropicalis) [mm]	zone of inhibition at 10000 µg/mL (Candida albicans) [mm]
COc1ccc(/C=N/NC(=O)CSc2nnc(-c3ccncc3)n2-c2ccccc2)cc1	inactive	30	inactive	28	28	25	24	30	–	–	–	–	–	–	–	–
NNC(=O)CSc1nnc(-c2ccncc2)n1-c1ccccc1	inactive	–	inactive	–	–	–	–	–	inactive	inactive	inactive	inactive	inactive	inactive	–	–
S=c1n(CN2CCN(Cn3nc(-c4ccncc4)n(-c4ccccc4)c3=S)CC2)nc(-c2ccncc2)n1-c1ccccc1	inactive	–	inactive	–	–	–	–	–	inactive	inactive	inactive	inactive	inactive	inactive	–	–
O=C(CSc1nnc(-c2ccncc2)n1-c1ccccc1)N/N=C/c1ccncc1	inactive	–	inactive	–	–	–	–	–	inactive	inactive	inactive	inactive	inactive	inactive	–	–
S=c1n(CNCCN2CCOCC2)nc(-c2ccncc2)n1-c1ccccc1	inactive	14	inactive	21	16	15	20	22	–	–	–	–	–	–	–	–
Cc1ccc(NC(=S)NNC(=O)CSc2nnc(-c3ccncc3)n2-c2ccccc2)cc1	–	–	–	–	–	–	–	–	inactive	inactive	inactive	inactive	inactive	inactive	7	7
Cc1ccc(Nc2nnc(CSc3nnc(-c4ccncc4)n3-c3ccccc3)s2)cc1	inactive	35	inactive	25	20	20	31	22	–	–	–	–	–	–	–	–
S=c1oc(CSc2nnc(-c3ccncc3)n2-c2ccccc2)nn1CNCCN1CCOCC1	inactive	–	inactive	–	–	–	6	–	inactive	inactive	inactive	inactive	–	inactive	–	–
Sc1nnc(CSc2nnc(-c3ccncc3)n2-c2ccccc2)o1	–	–	–	8	–	6	–	–	inactive	–	inactive	–	inactive	inactive	6	6
Sc1nnc(-c2ccncc2)n1-c1ccccc1	inactive	–	inactive	–	–	–	–	–	inactive	inactive	inactive	inactive	inactive	inactive	–	–
O=C(CSc1nnc(-c2ccncc2)n1-c1ccccc1)N/N=C/c1c(Cl)cccc1Cl	inactive	–	inactive	–	–	–	–	–	inactive	inactive	inactive	inactive	inactive	inactive	–	–
CC(C)CSc1nnc(-c2ccncc2)n1-c1ccccc1	–	30	–	25	30	30	25	30	–	–	–	–	–	–	8	8
O=C(CSc1nnc(-c2ccncc2)n1-c1ccccc1)N/N=C/c1ccccc1O	inactive	30	inactive	25	30	25	30	30	–	–	–	–	–	–	–	–
Cc1ccc(-n2c(CSc3nnc(-c4ccncc4)n3-c3ccccc3)nn(CN3CCN(C)CC3)c2=S)cc1	inactive	–	inactive	–	–	–	–	–	inactive	inactive	inactive	inactive	inactive	inactive	–	–
O=C(CSc1nnc(-c2ccncc2)n1-c1ccccc1)N/N=C/c1ccc(O)c(O)c1	inactive	–	inactive	–	–	–	–	–	inactive	inactive	inactive	inactive	inactive	inactive	–	–
Cc1ccc(N(C)c2nnc(CSc3nnc(-c4ccncc4)n3-c3ccccc3)s2)cc1	inactive	15	inactive	22	7	17	28	16	–	–	–	–	–	–	–	–
CSc1nnc(-c2ccncc2)n1-c1ccccc1	–	30	–	25	30	30	30	30	–	–	–	–	–	–	9	9
CCOC(=O)CSc1nnc(-c2ccncc2)n1-c1ccccc1	–	–	–	–	–	–	–	–	inactive	inactive	inactive	inactive	inactive	inactive	13	13
O=C(CSc1nnc(-c2ccncc2)n1-c1ccccc1)N/N=C/c1ccc(F)cc1	inactive	38	inactive	30	30	23	30	25	–	–	–	–	–	–	–	–
O=C(CSc1nnc(-c2ccncc2)n1-c1ccccc1)N/N=C/c1cccnc1	inactive	–	inactive	–	–	–	8	7	inactive	inactive	inactive	inactive	–	–	–	–
CN1CCN(Cn2nc(-c3ccncc3)n(-c3ccccc3)c2=S)CC1	inactive	30	inactive	24	28	23	24	24	–	–	–	–	–	–	–	–
O=C(CSc1nnc(-c2ccncc2)n1-c1ccccc1)N/N=C/c1ccccn1	inactive	40	inactive	24	20	20	42	30	–	–	–	–	–	–	–	–
Cc1ccc(-n2c(S)nnc2CSc2nnc(-c3ccncc3)n2-c2ccccc2)cc1	inactive	–	inactive	–	15	6	–	–	inactive	inactive	–	–	inactive	inactive	–	–
